Published values of several laboratories.
Protocols differ between the studies behind these lines.

| SMILES | species | matrix | route | dose | setting | Tmax [min] |
| --- | --- | --- | --- | --- | --- | --- |
| Cc1c(C(=O)O)ccc2c3n(nc12)[C@@H]1[C@H](C3)N(CC2CC2)[C@@]2(C(=O)Nc3cc(Cl)ccc32)[C@H]1c1cccc(Cl)c1F | female mouse | plasma | oral | 5 mg/kg |  | 282 |
| CC(C(=O)Nc1c(F)cccc1F)N1CCN(c2ccccc2)CC1 (centres unmarked) | female C57BL/6 mouse | brain | intraperitoneal | 10 mg/kg |  | 15 |
| COc1cc2c(NC3CCN(CCCC(=O)NCCCCCCCCCCCC(=O)N[C@H](C(=O)N4C[C@H](O)C[C@H]4C(=O)NCc4ccc(-c5scnc5C)cc4)C(C)(C)C)CC3)nc(N3CCC(F)(F)CC3)nc2cc1OCCCN1CCCC1 | male C57BL/6 mouse | plasma | intraperitoneal | 50 mg/kg | single dose | 30 |
| C[C@@H](N[C@H]1CCN(c2ccc(CC(=O)O)cc2)C1)c1cccc2ccccc12 | male CD-1 mouse | plasma | subcutaneous | 3 mg/kg | single dose | 60 |
| CCN1CCN(Cc2ccc(NC(=O)c3ccc(C)c(NC(=O)c4cncc(-c5cccs5)c4)c3)cc2C(F)(F)F)CC1 | mouse | plasma | intraperitoneal | 20 mg/kg | single dose | 30 |
| C[C@@H](NCCCc1cccc(C(F)(F)F)c1)c1cccc2ccccc12 | male CD-1 mouse | plasma | subcutaneous | 3 mg/kg | single dose | 15 |
| C=CS(=O)(=O)c1ccc(Nc2nc(OCC3CCCCC3)c3nc[nH]c3n2)cc1 | male BALB/c mouse | plasma | intraperitoneal | 20 mg/kg | single dose | 4.8 |
| Cc1cc2sc(N)nc2c2cccnc12 | female BALB/c mouse | plasma | intraperitoneal | 30 mg/kg | single dose | 15 |
| Nc1ncn([C@H]2C[C@H](O)[C@@H](CO)O2)c(=O)n1 | female C57BL/6 mouse | plasma | oral | 0.4 mg/kg |  | 4.98 |
| CC(=O)O[C@@]12CO[C@@H]1C[C@H](O)[C@@]1(C)C(=O)[C@H](O)C3=C(C)[C@@H](OC(=O)[C@H](O)[C@@H](NC(=O)OC(C)(C)C)c4ccccc4)C[C@@](O)([C@@H](OC(=O)c4ccccc4)[C@H]21)C3(C)C | male Kunming mouse | liver | oral | 20 mg/kg |  | 30 |
| CCOc1ccc(N(C)S(=O)(=O)c2cc(Cl)sc2C(=O)Nc2cc(Cl)cc(C(=O)O)c2)cc1OC | male C57BL/6 mouse | plasma | intraperitoneal | 10 mg/kg |  | 15 |
